This is an account of results in ChEMBL document CHEMBL1126280, “Development of a novel series of styrylquinoline compounds as high-affinity leukotriene D4 receptor antagonists: synthetic and structure-activity studies leading to the discovery of (+-)-3-[[[3-[2-(7-chloro-2-quinolinyl)-(E)-ethenyl]phenyl][[3- (dimethylamino)-3-oxopropyl]thio]methyl]thio]propionic …” (J Med Chem, 1992).

The subject of one assay is Cavia porcellus. The experiment in a line: Compound was evaluated in vivo for its effective dose against bronchoconstriction induced by LTD4 (0.2 ug/kg, iv) in anesthetized guinea pigs followed by id administration. It is filed as functional. The method in brief:
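Anesthetized guinea pigs were dosed once intraduodenally and challenged with LTD4 (0.2 μg/kg iv) 10, 30 and 50 min later. The effective dose is the minimum id dose giving over 50% inhibition of bronchoconstriction within 50 min. The number of experiments is reported with each value.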

Assay [1] relates to Rattus norvegicus. Kind of assay: Compound was evaluated in vivo for inhibition of dyspnea induced by a 5 min aerosol of ovalbumin in 6 hyperreactive rats at dose of 1.5 mg/Kg. It is filed as functional. The method in brief:
(§1)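 Oral single-dose test in hyperreactive rats, six animals, with dyspnea provoked by a 5 min ovalbumin aerosol. The value is the percent inhibition of dyspnea at the one stated dose.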

In assay [2] the target is T1, Cysteinyl leukotriene receptor 1 (Cavia porcellus, UniProt Q2NNR5).
T1 sequence (Q2NNR5 whole entry): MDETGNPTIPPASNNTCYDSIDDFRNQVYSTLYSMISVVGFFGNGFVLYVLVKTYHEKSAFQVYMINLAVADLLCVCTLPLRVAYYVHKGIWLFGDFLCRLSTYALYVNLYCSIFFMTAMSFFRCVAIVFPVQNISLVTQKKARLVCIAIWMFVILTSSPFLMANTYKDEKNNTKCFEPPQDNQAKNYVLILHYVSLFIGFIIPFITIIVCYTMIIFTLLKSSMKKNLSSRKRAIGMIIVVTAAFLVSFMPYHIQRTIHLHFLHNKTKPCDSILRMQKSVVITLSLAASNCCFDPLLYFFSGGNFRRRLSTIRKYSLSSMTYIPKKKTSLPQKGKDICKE
The experiment in a line: (§2) In vitro inhibition of [3H]LTD4 binding to guinea pig lung membranes. The assay is classed as functional, tissue-based, Membrane.

Assay [3] deals with T1, Cysteinyl leukotriene receptor 1. Described as §2. The assay is classed as tissue-based, Membrane.
The subject of assay [4] is Rattus norvegicus. Kind of assay: Compound was evaluated in vivo for inhibition of dyspnea induced by a 5 min aerosol of ovalbumin in six hyperactive rats for each of three doses. The assay is classed as functional. The method in brief: (§3)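 Oral dosing in hyperreactive rats. Dyspnea was provoked by a 5 min ovalbumin aerosol. Six rats were used at each of three doses. The ED50 was derived from the percent inhibition of dyspnea across those doses.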

The test system of assay [5] is Rattus norvegicus. Kind of assay: Compound was evaluated in vivo for inhibition of dyspnea induced by a 5 min aerosol of ovalbumin in 6 hyperreactive rats for each of three doses. It is filed as functional. The method in brief: as §3
For assay [6], the target named is T2, Cysteinyl leukotriene receptor 1 (Cavia porcellus) (UniProt Q2NNR5).
T2 sequence (whole entry): T1 sequence (Q2NNR5 whole entry)
Kind of assay: In vitro inhibition of [3H]LTD4 binding to guinea pig lung membranes at 1 uM. The assay is classed as functional, tissue-based. The settings on record: Membrane.

For assay [7], the system named is Rattus norvegicus. Kind of assay: Compound was evaluated in vivo for inhibition of dyspnea induced by a 5 min aerosol of ovalbumin in 6 hyperreactive rats at dose of 0.5 mg/Kg. The assay is classed as functional. The method in brief: as §1

A word on the inhibition in vivo: it is the percentage by which the read-out fell short of the control. A high value points to a strong effect. As a reminder, the IC50 is the concentration that gives 50% inhibition. A word on the Inhibition: it is the percentage by which the read-out fell short of the control. For orientation: inhibition means the share of the control response that was lost under treatment. Low values mean a weak effect, high ones a strong effect. A word on the ED50: it is the midpoint of the dose-response relation. A higher ED50 goes with weaker potency.

As for `O=C([O-])CCCOc1cccc(/C=C/c2ccc3cc(Cl)ccc3n2)c1.[Na+]`, the Effective dose with Cavia porcellus came out at 5 mg/kg. For the same molecule, the inhibition in vivo at 1.5 mg/kg in the assay on Rattus norvegicus [1] is 40%. `COC(=O)COc1cccc(/C=C/c2ccc3cc(C)ccc3n2)c1` returned an Effective dose with Cavia porcellus greater than 10 mg/kg. The IC50 in assay [2] was determined as 930 nM. Turning to `CN(C)C(=O)CCSC(SCCC(=O)O)c1cccc(SCc2ccc3ccc(Cl)cc3n2)c1` (stereo unspecified), the IC50 in assay [3] was determined as 89 nM. This counts as double-digit nanomolar. The same measure, in the same setting: the result for `O=C(O)CCSC(SCCC(=O)O)c1cccc(CCc2ccc3ccc(Cl)cc3n2)c1` reads 57 nM; that for `O=C(O)CCSC(SCCC(=O)O)c1cccc(CCCc2ccc3ccc(Cl)cc3n2)c1`, 250 nM.

In turn, `O=C(O)CCSC(SCCC(=O)O)c1cccc(NC(=O)c2ccc3ccccc3n2)c1` registered an IC50 in assay [3] of 440 nM.

For the molecule `O=C(O)CCSC(SCCC(=O)N1CCOCC1)c1cccc(/C=C/c2ccc3ccc(Cl)cc3n2)c1` (stereo unspecified), the IC50 in assay [3] was found to be 2.2 nM. For the same molecule, the Inhibition in the assay on Rattus norvegicus [4] stood at 43%. In the assay on Rattus norvegicus [5], this molecule returned an Effective dose of 0.15 mg/kg. Regarding `CCCC/C=C/c1ccc2nc(/C=C/c3cccc(OCC(=O)OC)c3)ccc2c1`, the inhibition in assay [6] stood at 12%. The molecule `C(=C\c1ccc2ccccc2n1)/c1ccncc1` showed an IC50 in assay [3] of 3300 nM. On the same count and under the same terms, the result for `CN(C)CCSC(SCCC(=O)O)c1cccc(/C=C/c2ccc3ccc(Cl)cc3n2)c1` (stereo unspecified) reads 60 nM; that for `C(=C\c1ccc2ccccc2n1)/c1cccnc1`, 6000 nM. `O=C([O-])CCCOc1cccc(/C=C/c2ccc3c(Cl)cccc3n2)c1.[Na+]` came in with an Effective dose in the assay with Cavia porcellus greater than 5 mg/kg. For the molecule `NC(=O)CCSC(SCCC(=O)O)c1cccc(/C=C/c2ccc3ccc(Cl)cc3n2)c1` (stereo unspecified), in assay [3], the IC50 was 0.3 nM. Also, in the assay with Cavia porcellus, the Effective dose came to 0.5 mg/kg. As to `O=C(O)CCSC(SCCC(=O)O)c1cccc(C2CC2c2ccc3ccc(Cl)cc3n2)c1` (stereo unspecified), the IC50 in assay [3] was determined as 32 nM. In other words, the double-digit nanomolar range. For `CCOC(=O)CCCOc1cccc(/C=C/c2ccc3ccccc3n2)c1`, in the assay with Cavia porcellus, the Effective dose is 5 mg/kg. Further, the ED50 in the assay on Rattus norvegicus [5] was 1.5 mg/kg.

Consider `O=C([O-])CCCOc1cccc(/C=C/c2ccc3ccc(Cl)cc3n2)c1.[Na+]`, for which, in the assay on Cavia porcellus, the Effective dose was determined as 2.5 mg/kg. This molecule gave an inhibition in vivo at 0.5 mg/kg in the assay on Rattus norvegicus [7] of 41%. For `O=C(O)CCCOc1cccc(/C=C/c2ccc3ccccc3c2)c1`, the inhibition in assay [6] turned out to be 11%. In the assay on Cavia porcellus, `O=C([O-])CCCOc1cccc(/C=C/c2ccc3cc(Cl)c(Cl)cc3n2)c1.[Na+]` gave an Effective dose of 1 mg/kg. The molecule further showed an ED50 in the assay on Rattus norvegicus [5] of 0.5 mg/kg. In turn, `CN(C)C(=O)CCSC(SCCC(=O)O)c1cccc(/C=C/c2ccc3ccc(Cl)cc3n2)c1` (stereo unspecified) [MK-571] gave an IC50 in assay [3] of 0.8 nM. This molecule yielded an Effective dose with Cavia porcellus of 0.1 mg/kg. Besides, in the assay with Rattus norvegicus [5], the ED50 came to 0.07 mg/kg. Regarding `C(=C\c1ccc2ccccc2n1)/c1ccccc1`, the IC50 in assay [3] was found to be 6000 nM. In other words, the single-digit micromolar range. `CC(Oc1cccc(Sc2ccc3ccc(Cl)cc3n2)c1)C(=O)O` (stereo unspecified) returned an inhibition in assay [6] of 24%. Molecule `COC(=O)COc1cccc(/C=C/c2ccc3ccccc3n2)c1` had an Effective dose in the assay with Cavia porcellus of 10 mg/kg. Further, the ED50 in the assay on Rattus norvegicus [5] turned out to be 2 mg/kg.

In the case of `O=C(O)CCSC(SCCC(=O)O)c1cccc(OCc2ccc3ccc(Cl)cc3n2)c1`, in assay [3], the IC50 was found to be 13.6 nM.

For `O=C(O)CCSC(SCCC(=O)O)c1cccc(/C=C/c2ccc3ccc(Cl)cc3n2)c1`, the Effective dose in the assay with Cavia porcellus was 0.5 mg/kg. The molecule further had an ED50 in the assay with Rattus norvegicus [5] of 0.1 mg/kg.
